Positions of bridges follow the written chain, without caps; N, C: chain ends. Non-standard residues stand in square brackets, D forms with d. Residues, ends and D or L forms follow the SMILES beside them. hSer = N[C@@H](CCO)C(=O)O Bounds are passed on as bounds.

Series [1] is described as follows: Oxytocic potency in rat uterus in presence of 0.5 mM Mg2+. Format: functional. An outline of the steps:
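Isolated rat uterus suspended in solution containing 0.5 mM Mg2+; oxytocic activity assayed against USP posterior pituitary reference standard.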

The nature of series [2]: Oxytocic potency in rat uterus. Format: functional. An outline of the steps:
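Isolated rat uterus suspended in bath solution without Mg2+; oxytocic activity assayed against USP posterior pituitary reference standard.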

Series [3] relates to Rattus norvegicus. Kind of series: Antidiuretic activity in iv dosed hydrated rat anesthetized with ethanol. Format: ADME, organism-based, Urine. The following applies: in vivo.
The subject of series [4] is Rattus norvegicus. Kind of series: Oxytocic activity in iv dosed lactating rat anesthetized with pentobarbital assessed as milk ejection. Format: functional. The procedure, abridged:
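Lactating rats anesthetized with pentobarbital received peptide by intravenous injection; milk-ejection response measured relative to USP posterior pituitary reference standard.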

The species entered for series [5] is Rattus norvegicus. Kind of series: Vasopressor activity in phenoxybenzamine-treated rat under urethane anesthesia. Format: ADME, organism-based. The following applies: in vivo. An outline of the steps: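 Rats pretreated with phenoxybenzamine, under urethane anesthesia; pressor response assayed against USP posterior pituitary reference standard.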
Series [6] is described as follows: Ratio of oxytocic potency in rat uterus to vasopressor activity in phenoxybenzamine-treated rat under urethane anesthesia.
Series [7] can be described thus: Ratio of oxytocic potency in rat uterus to antidiuretic activity in iv dosed hydrated rat anesthetized with ethanol.

Take `CC[C@H](C)[C@@H]1NC(=O)[C@H](Cc2ccc(O)cc2)NC(=O)[C@@H](N)CSSC[C@@H](C(=O)N2CCC[C@H]2C(=O)N[C@@H](CC(C)C)C(=O)NCC(N)=O)NC(=O)[C@H](CC(N)=O)NC(=O)[C@H](CCC(N)=O)NC1=O` [OXYTOCIN]: the Activity in series [1] is listed as 486 U/mg; in series [2], 520 U/mg; in the series on Rattus norvegicus [3], 4 U/mg; with Rattus norvegicus [4], 474 U/mg.
Turning to `CC[C@H](C)[C@@H]1NC(=O)[C@H](Cc2ccc(O)cc2)NC(=O)[C@@H](N)CSSC[C@@H](C(=O)N2CCC[C@H]2C(=O)N[C@@H](CC(C)C)C(=O)NCC(N)=O)NC(=O)[C@H](CC(N)=O)NC(=O)[C@H]([C@@H](C)O)NC1=O` (H-CYITNCPLG-NH2; disulfide 1-6), the Activity amounted to 0.43 U/mg in the series filed under Rattus norvegicus [5]; 719 U/mg in series [1]; 923 U/mg in series [2]; 1.8 U/mg in the series on Rattus norvegicus [3]; 543 U/mg in the series with Rattus norvegicus [4]. Moreover, the results for the Ratio in series [6] and in series [7] were 2150 and 510, respectively.
In the case of `CC[C@H](C)[C@@H]1NC(=O)[C@H](Cc2ccc(O)cc2)NC(=O)[C@@H](N)CSSC[C@@H](C(=O)N2CCC[C@H]2C(=O)N[C@@H](CC(C)C)C(=O)NCC(N)=O)NC(=O)[C@H](CC(N)=O)NC(=O)[C@H](CC(N)=O)NC1=O` (H-CYINNCPLG-NH2; disulfide 1-6), the Activity in the series filed under Rattus norvegicus [5] is given as 0.12 U/mg; in series [1] it was 490 U/mg; in series [2], 108 U/mg; in the series on Rattus norvegicus [3] it was 0.044 U/mg; with Rattus norvegicus [4], 300 U/mg. Further, the Ratio worked out at 823 in series [6] and 929 in series [7].
As for `CC[C@H](C)[C@@H]1NC(=O)[C@H](Cc2ccc(O)cc2)NC(=O)[C@@H](N)CSSC[C@@H](C(=O)N2CCC[C@H]2C(=O)N[C@@H](CC(C)C)C(=O)NCC(N)=O)NC(=O)[C@H](CC(N)=O)NC(=O)[C@H](CO)NC1=O` (H-CYISNCPLG-NH2; disulfide 1-6), the Activity in the series filed under Rattus norvegicus [5] came to 0.028 U/mg; in series [1], 331 U/mg; in series [2] it was 148 U/mg; in the series with Rattus norvegicus [3], 0.06 U/mg; in the series with Rattus norvegicus [4], 255 U/mg. The Ratio is recorded as greater than 1950 in series [6] and 80 in series [7].
Regarding `CC[C@H](C)[C@@H]1NC(=O)[C@H](Cc2ccc(O)cc2)NC(=O)[C@@H](N)CSSC[C@@H](C(=O)N2CCC[C@H]2C(=O)N[C@@H](CC(C)C)C(=O)NCC(N)=O)NC(=O)[C@H](CC(N)=O)NC(=O)[C@H](CCO)NC1=O` (H-CYI[hSer]NCPLG-NH2; disulfide 1-6), the Activity turned out to be 0.021 U/mg in the series filed under Rattus norvegicus [5]; 380 U/mg in series [1]; 125 U/mg in series [2]; 0.24 U/mg with Rattus norvegicus [3]; 357 U/mg in the series with Rattus norvegicus [4]. Besides, the values for the Ratio in series [6] and in series [7] were 5950 and 520, respectively.

For the origin of these results see ChEMBL document CHEMBL3271978, “Synthesis and some pharmacological properties of [4-homoserine]oxytocin” (J Med Chem, 1977).
